PubChem BioAssay AID1744 (Vanderbilt High Throughput Screening Facility, 2009)

Biological target: Muscarinic acetylcholine receptor M1 (Rattus norvegicus) (UniProt P08482)
Assay: muscarinic receptor subtype activation panel – cell-based, agonist mode, selectivity assay for M1 allosteric modulator project, profiling panel (AID 1744)
Details: CHO-K1 rat M1, Fluo-4 calcium flux
In short: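 System – CHO-K1 cells stably carrying rat M1 muscarinic receptor · Buffer or medium – Fluo-4 loading buffer at pH 7.4 · Dosing – compounds alone, agonist mode · Incubation – Fluo-4 dye loading for 1 h at 37 °C · Measured by – Fluo-4 calcium fluorescence · Benchmarks – maximal acetylcholine response as high reference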

| SMILES | EC50 |
| --- | --- |
| CCOC(=O)N1CCC(NCCNC(=O)c2ccc(F)c(F)c2)CC1 | 0.211 µM |
| CCOC(=O)N1CCC(NCCNC(=O)c2cccs2)CC1 | 1.74 µM |
| CCOC(=O)N1CCC(NCCNC(=O)c2ccccc2C)CC1 | 0.198 µM |
| CCOC(=O)N1CCC(NCCNC(=O)c2ccc(F)cc2)CC1 | 0.154 µM |
| CCOC(=O)N1CCC(NCCNC(=O)c2cccc(OC)c2)CC1 | 0.438 µM |

The remaining lines, values ahead:

| EC50 | SMILES |
| --- | --- |
| 0.152 µM | CCOC(=O)N1CCC(NCCNC(=O)c2ccccc2)CC1 |
| 0.804 µM | CCOC(=O)N1CCC(NCCNC(=O)c2ccccc2Cl)CC1 |
| 0.154 µM | CCOC(=O)N1CCC(NCCNC(=O)c2cccc(F)c2)CC1 |
